# From ChEMBL document CHEMBL1125701 (J Med Chem, 1991)
# Key:
# [1] = target: Kappa-type opioid receptor (Homo sapiens) (UniProt P41145); test: Competitive inhibition of Ethylketazocine on Guinea pig ileal longitudinal muscle for the opioid receptor kappa at 200 nM; format: functional
# How it was run: (§1)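 Electrically stimulated guinea pig ileal longitudinal muscle, κ agonist ethylketazocine. The antagonist was preincubated for 15 min before agonist testing. Agonist IC50 was measured with and without antagonist on the same preparation. IC50 ratio = IC50 with antagonist / control IC50. Ke = [antagonist]/(IC50 ratio − 1).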
# [2] = target: Mu-type opioid receptor (Cavia porcellus) (UniProt P97266); test: Selectivity ratio is Ki value of mu-opioid receptor to that of delta-opioid receptor
# [3] = target: Mu-type opioid receptor (Homo sapiens) (UniProt P35372); test: Competitive inhibition of Morphine on Guinea pig ileal longitudinal muscle for the opioid receptor mu at 200 nM; format: functional
# How it was run: as §1, with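 “μ” for “κ”, “morphine.” for “ethylketazocine.”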
# [4] = target: Mu-type opioid receptor (Cavia porcellus) (UniProt P97266); test: Selectivity ratio is IC50 value of mu-opioid receptor to that of delta-opioid receptor
# [5] = target: Kappa-type opioid receptor (Cavia porcellus) (UniProt P41144); test: Selectivity ratio is IC50 value of opioid receptor kappa to that of opioid receptor delta
# [6] = target: Delta-type opioid receptor (Mus musculus) (UniProt P32300); test: Antagonistic potency at opioid receptor delta (20 nM) (Ke =IC50 in the presence of antagonist divided by the control IC50 value); format: functional
# How it was run: (§2)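 Electrically stimulated mouse vas deferens preparation, δ agonist DADLE. The antagonist was incubated with the tissue for 15 min before agonist testing. DADLE IC50 was measured with and without antagonist on the same preparation. IC50 ratio = IC50 with antagonist / control IC50. Ke = [antagonist]/(IC50 ratio − 1).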
# [7] = target: Mu-type opioid receptor (Cavia porcellus) (UniProt P97266); test: Antagonistic potency at opioid receptor mu (200 nM) (Ke =IC50 in the presence of antagonist divided by the control IC50 value); format: functional
# How it was run: as §1, with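 “μ” for “κ”, “morphine.” for “ethylketazocine.”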
# [8] = target: Kappa-type opioid receptor (Cavia porcellus) (UniProt P41144); test: Antagonistic potency at opioid receptor kappa (200 nM) (Ke =IC50 in the presence of antagonist divided by the control IC50 value); format: functional; how it was run: as §1
# [9] = target: Kappa-type opioid receptor (Cavia porcellus) (UniProt P41144); test: Selectivity ratio is Ki value of opioid receptor kappa to that of delta-opioid receptor
# [10] = target: Kappa-type opioid receptor (Cavia porcellus) (UniProt P41144)
# [11] = target: Mu-type opioid receptor (Homo sapiens) (UniProt P35372); conditions: 100 nM
# [12] = target: Kappa-type opioid receptor (Homo sapiens) (UniProt P41145); conditions: 100 nM
# [13] = target: Delta-type opioid receptor (Mus musculus) (UniProt P32300); test: Antagonistic potency at opioid receptor delta (100 nM) (Ke =IC50 in the presence of antagonist divided by the control IC50 value); format: functional; how it was run: as §2
# [14] = target: Mu-type opioid receptor (Cavia porcellus) (UniProt P97266)
# [15] = target: Mu-type opioid receptor (Cavia porcellus, UniProt P97266); test: Compound was evaluated for the binding affinity to Opioid receptor mu using [3H]DAMGO as radioligand in guinea pig brain membrane; format: cell membranes
# [16] = target: Kappa-type opioid receptor (Cavia porcellus, UniProt P41144); test: Compound was evaluated for the binding affinity to opioid receptor kappa using [3H]-EK as radioligand in guinea pig brain membrane; format: cell membranes
# How it was run: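 Radioligand displacement in guinea pig brain membranes, modified from an earlier published method. [3H]EK was used with 1 μM DAMGO present to block μ sites.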
# [17] = target: Delta-type opioid receptor (Mus musculus) (UniProt P32300); test: Antagonistic potency at opioid receptor delta (200 nM) (Ke =IC50 in the presence of antagonist divided by the control IC50 value); format: functional; how it was run: as §2
# [18] = target: Kappa-type opioid receptor (Cavia porcellus) (UniProt P41144); test: Selectivity ratio is IC50 value of opioid receptor kappa to that of delta-opioid receptor
# [19] = target: Kappa-type opioid receptor (Homo sapiens) (UniProt P41145); test: Competitive inhibition of Ethylketazocine on Guinea pig ileal longitudinal muscle for the opioid receptor kappa at 20 nM; format: functional; how it was run: as §1
# [20] = target: Kappa-type opioid receptor (Cavia porcellus) (UniProt P41144); test: Antagonistic potency at opioid receptor kappa (20 nM) (Ke =IC50 in the presence of antagonist divided by the control IC50 value); format: functional; how it was run: as §1
SMILES,Ratio [4],Ratio [5],Ke [7],Ke [8],Ke [10],Ke [13],Ke [14],other results
Oc1ccc2c3c1O[C@H]1c4nc5ccccc5nc4C[C@@]4(O)[C@@H](C2)N(CC2CC2)CC[C@]314,3,5,5.5,10,,,,IC50 ratio [1]: 21; Ratio [2]: 9; IC50 ratio [3]: 37; Ke [6]: 1.9; Ratio [9]: 227
Oc1ccc2c3c1O[C@H]1c4nc5ccccc5cc4C[C@@]4(O)[C@@H](C2)N(CC2CC2)CC[C@]314,6,8,,,15.4,1.9,11,IC50 ratio [11]: 9.9; IC50 ratio [12]: 7.5
Cn1c2c(c3c1[C@@H]1Oc4c(O)ccc5c4[C@@]14CCN(CC1CC1)[C@H](C5)[C@]4(O)C3)CCCC2,,,,,254,,158,
Oc1ccc2c3c1O[C@H]1c4oc5ccccc5c4C[C@@]4(O)[C@@H](C2)N(CC2CC2)CC[C@]314,,,27,48,,,,Ke [6]: 0.27
Oc1ccc2c3c1O[C@H]1C(c4ccccc4)=CC[C@@]4(O)[C@@H](C2)N(CC2CC2)CC[C@]314,,,,,1.7,13.5,0.68,IC50 ratio [11]: 148
Oc1ccc2c3c1O[C@H]1C(c4c[nH]c5ccccc45)=CC[C@@]4(O)[C@@H](C2)N(CC2CC2)CC[C@]314,0.21,,1.1,0.83,,,,Ki [15]: 0.63 nM; Ki [16]: 6.2 nM; Ke [17]: 5.1; Ratio [18]: 0.16; IC50 ratio [1]: 243; Ratio [2]: 0.6; IC50 ratio [3]: 189; Ratio [9]: 6
Oc1ccc2c3c1O[C@H]1C(c4ccc[nH]4)=CC[C@@]4(O)[C@@H](C2)N(CC2CC2)CC[C@]314,,0.03,,,,8.2,,IC50 ratio [19]: 89; Ke [20]: 0.23
